Assay results published in PubChem BioAssay AID623869 (Vanderbilt High Throughput Screening Facility, 2012).
In all, about 2,100 compounds went through this assay and about 75 (4%) were called active.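 Rule for the calls: active = calcium fluorescence trace judged by eye to show a response, as agonist, enhancer of the glutamate response, or inhibitor; inactive = trace judged by eye to show no response.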 The list comes from a sample in which actives are over-represented; it also holds similar structures and randomly drawn compounds.

Each compound was assayed against Metabotropic glutamate receptor 8 (Rattus norvegicus) (UniProt P70579) (assay: rat mGlu8 modulation via Gqi9 calcium signal, confirmation, counter-screen for GIRK activator project, cell-based, HEK293 rmGlu8, Gqi9 chimera, Fluo-4 calcium (AID 623869)). Conditions: HEK293 rmGlu8/Gqi9 calcium flux, Fluo-4 fluorescence; glutamate at EC20 added after compound.
Sequence of Metabotropic glutamate receptor 8 (Rattus norvegicus) (P70579 whole entry, looked up): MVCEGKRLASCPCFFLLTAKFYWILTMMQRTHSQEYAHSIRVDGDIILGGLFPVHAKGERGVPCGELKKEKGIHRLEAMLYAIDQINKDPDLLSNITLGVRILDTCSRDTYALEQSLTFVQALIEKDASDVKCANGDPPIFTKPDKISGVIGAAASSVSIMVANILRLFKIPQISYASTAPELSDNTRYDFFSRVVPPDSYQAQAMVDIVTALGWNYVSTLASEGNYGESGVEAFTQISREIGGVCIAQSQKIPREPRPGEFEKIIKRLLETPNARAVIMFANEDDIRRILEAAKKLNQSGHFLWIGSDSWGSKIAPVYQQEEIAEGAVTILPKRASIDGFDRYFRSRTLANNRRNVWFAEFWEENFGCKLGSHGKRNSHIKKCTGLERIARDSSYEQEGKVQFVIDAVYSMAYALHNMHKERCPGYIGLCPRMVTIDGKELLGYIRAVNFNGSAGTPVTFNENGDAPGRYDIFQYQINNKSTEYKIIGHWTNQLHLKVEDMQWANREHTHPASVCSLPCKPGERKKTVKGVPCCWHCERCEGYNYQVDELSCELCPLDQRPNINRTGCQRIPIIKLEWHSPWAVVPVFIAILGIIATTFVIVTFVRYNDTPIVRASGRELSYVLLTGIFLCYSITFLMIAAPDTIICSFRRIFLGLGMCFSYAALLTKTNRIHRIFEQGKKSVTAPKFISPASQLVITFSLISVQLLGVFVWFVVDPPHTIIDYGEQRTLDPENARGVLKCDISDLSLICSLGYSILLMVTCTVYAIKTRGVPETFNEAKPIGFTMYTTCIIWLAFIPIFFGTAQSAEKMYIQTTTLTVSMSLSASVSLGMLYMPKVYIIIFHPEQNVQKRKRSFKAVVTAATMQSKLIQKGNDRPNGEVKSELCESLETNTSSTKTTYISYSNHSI
Procedure, shortened: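 Material: rat mGlu8 HEK-293 cells with transient Gqi9. Medium: HEPES-buffered HBSS, pH 7.4. Compound: one dose, 20 µM addition solution, 0.2% DMSO. Schedule: compound 4 min before glutamate, then 2 min recording. Technique: Fluo-4 calcium fluorescence sampled at 1 Hz.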
`O=C(NC(=S)Nc1ccccc1)c1cc(-c2ccccc2)nc2ccccc12` was tested, and the outcome was “inactive; 0”. With `O=c1c2ccc(Cl)cc2nc(-c2cccc(C(F)(F)F)c2)n1O` the outcome was “inactive; 3”. `O=C(NC(=S)Nc1ccc(N2CCCCC2)cc1)c1ccco1` was tested, and the outcome was “inactive; 0”. `O=C(NC(NC(=S)Nc1ccc(Cl)cc1Cl)C(Cl)(Cl)Cl)c1cccc([N+](=O)[O-])c1` (configuration not stated) was tested, and the outcome was “inactive; 4”. For `O=C(c1cc(-c2ccccc2)on1)N1CCCC1`, the outcome was “inactive; 0”. With `Cc1ccc(NC(=S)c2nc3ccccc3[nH]2)cc1` the outcome was “inactive; 0”. For `COC(=O)c1ccccc1NC(=S)NC(=O)c1ccc(C)cc1`, the outcome was “inactive; 0”. In the case of `Cc1ccc(/C=N/n2c(-c3cccs3)n[nH]c2=S)cc1`, the outcome is reported as “inactive; 0”. With `CCCOC(=S)NC(=O)c1sc2ccccc2c1Cl` the outcome was “inactive; 0”. In the case of `C=C(C)CNC(=S)Nc1nc2c(cc1C(=O)OCC)CCCC2`, the outcome is reported as “inactive; 0”. In the case of `Cc1cccc(NC(=S)NC(=O)c2ccco2)n1`, the outcome is reported as “inactive; 0”. In the case of `FC(F)(F)c1cccc(NC(=S)NCc2ccccc2)c1`, the outcome is reported as “inactive; 4”. `O=C(NC(=S)NCCc1ccccc1)c1ccco1` was tested, and the outcome was “inactive; 0”. For `CC(Nc1ccc(Br)cn1)c1cc(Cl)ccc1O` (configuration not stated), the outcome was “inactive; 0”. With `COc1cc(/C=C(\C#N)C(=O)Nc2cccnc2)ccc1OC(C)C` the outcome was “active; 2”. For `O=C(CC(O)(C(F)(F)F)C(F)(F)F)Nc1ccc(Cl)c(Cl)c1`, the outcome was “active; 1”. In the case of `Cc1ccc(C(=O)NNC(=S)NC(=O)c2ccc(Cl)cc2Cl)cc1`, the outcome is reported as “inactive; 4”. For `COc1ccc(/C=C2\SC(=O)NC2=S)cc1OC`, the outcome was “active; 2”. With `O=C(NNC(=S)Nc1cccc2ccccc12)c1cccc(Br)c1` the outcome was “inactive; 0”. With `CNc1nc(Cl)nc(NC(C)(C)C)n1` the outcome was “active; 2”. For `O=C(NNC(=O)c1sccc1-n1cccc1)c1ccc(Cl)cc1`, the outcome was “inactive; 0”. For `COc1ccc(CNc2nc(-c3cccnc3)nn2C(=O)c2ccco2)cc1`, the outcome was “active; 2”. For `Cc1[nH]n(-c2ccc(Cl)cc2)c(=O)c1/C=N/c1nnc(-c2ccccc2)s1`, the outcome was “inactive; 0”. For `O=C(Nc1nnc(-c2ccccc2Cl)o1)c1nc2ccccc2s1`, the outcome was “active; 1”. For `CCC(C)(C)NC(=O)C(c1ccc(F)cc1)N(Cc1ccco1)C(=O)c1cnccn1` (configuration not stated), the outcome was “inactive; 0”. In the case of `CCc1c(C)c(C#N)c2nc3ccccc3n2c1NCc1ccco1`, the outcome is reported as “inactive; 0”. With `COC(=O)c1cc(CSc2nc3ccc(C)cc3[nH]2)oc1C` the outcome was “inactive; 0”. For `Cc1ccc2c(Cl)cc(Cl)c(OCC(=O)NCc3ccco3)c2n1`, the outcome was “inactive; 0”. In the case of `CCC(Sc1ccc2nnc(-c3ccc(F)cc3)n2n1)C(=O)OC` (configuration not stated), the outcome is reported as “inactive; 0”. With `CCCn1c(=O)c2ccccc2n2c(SCCOc3ccccc3F)nnc12` the outcome was “active; 2”. `COC(=O)c1ccccc1NC(=S)NC(=O)COc1ccccc1` was tested, and the outcome was “inactive; 0”. `COc1ccc(C(=O)NC(=S)NNC(=O)CCc2ccccc2)cc1` was tested, and the outcome was “active; 1”.
